Bioassay records: PubChem BioAssay, NMMLSC
GSH bead fluor = GSH bead compound fluorescence profile; fluorescence (KMESF) at 10 µM; 190,000 tested, 0.25% active; GSH beads flow cytometry, compound fluorescence 488/530 nm; hits give high values; in the data active = fluorescence above about 89;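 note: glutathione beads carrying GST-tagged Bcl family fusion proteins plus one bare bead set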
Avidin bead fluor = compound fluoresces at 488/530 nm on avidin beads. compound fluorescence 488/530 nm, flow cytometry; hits give high values. fluorescence (KMESF) at 10 µM. 220,000 tested, 0.38% active; in the data active = fluorescence above about 47
DSG3 Ab inh = blocks pemphigus antibody binding to human desmoglein-3; P32926; DSG3-coupled beads, scFv-anti-DSG3-GFP binding, flow cytometry; hits give low values; binding (percent of control), % at 10 µM; 310,000 tested, 0.48% active; AID 588358;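 active = binding more than 3 SD below its plate's average and above zero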;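 note: hits lower antibody fragment binding to DSG3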
Arr AP2 block = inhibitors of human beta-arrestin and AP2 interaction | FITC-arrestin peptide / GST-AP2 beads, flow cytometry; AP2 beta2 appendage carries R879A mutation | 340,000 tested, 0.31% active | inhibition, % at 10 µM | AID 504490;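 active = inhibition above a set limit, near 3 SD of compounds lacking own fluorescence, cut at about 54% in these data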
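System: GST-AP2 R879A glutathione beads | Also added: FITC-arrestin peptide, 50 nM | Times: 12 min plus 1 h, RT | Signal: Bead flow cytometry, FITC channel | Buffer or medium: PBS with 0.05% Tween 20 and 0.1% BSA | Read-out basis: Percent drop in bead-associated FITC signal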
Each line names hits and unclear results; the compound was inactive in the other large screens. Most compounds without a hit are left out; they make up all but 1.1% or so of the library.

CC(C)(C)NC(=O)C(OC(=O)c1cccs1)c1ccc(F)cc1 (stereo not given)	DSG3 Ab inh -16
CS(=O)(=O)N(CC(=O)NCCSCc1ccccc1)c1ccccc1Cl	none (no result: GSH bead fluor, Avidin bead fluor)
Cc1ccc(NC(=O)c2cccnc2)cc1C	DSG3 Ab inh 15.5 (no result: GSH bead fluor, Avidin bead fluor)
CN(C)Cc1cc(O)c(CN(C)C)cc1O	DSG3 Ab inh 92 (no result: GSH bead fluor)
C#CCN(C[C@H]1[C@H](OC(=O)NCc2ccccc2)[C@H](OC(=O)NCc2ccccc2)C[C@H]2C(=O)N(c3ccccc3)C(=O)[C@@H]12)S(=O)(=O)c1ccc(C)cc1	DSG3 Ab inh 89 (no result: GSH bead fluor, Avidin bead fluor, Arr AP2 block)
COc1cccc(C2c3c(oc4cc(C)c(C)cc4c3=O)C(=O)N2CCCN(C)C)c1 (stereo not given)	Avidin bead fluor 117
O=C1OC(COc2ccc(Br)cc2)CN1c1ccccc1 (stereo not given)	DSG3 Ab inh 81 (no result: GSH bead fluor)
Cc1c(NC(=O)CN2c3ccccc3CC2C)c(=O)n(-c2ccccc2)n1C (stereo not given)	DSG3 Ab inh 103
NC(=O)c1ccc(NC(=O)COc2coc(CN3CCc4ccccc4C3)cc2=O)cc1	none (no result: GSH bead fluor, Avidin bead fluor)
CCOC(=O)c1ccc(NC(=S)NCCc2ccccc2F)cc1	none
CCCCOCC(O)Cn1c(C)nc2ccccc21 (stereo not given)	GSH bead fluor 261
OC1(c2ccccc2)CC(c2ccccc2)c2ccccc2O1 (stereo not given)	DSG3 Ab inh 49 (no result: GSH bead fluor, Avidin bead fluor)
O=C(CC(Nc1ccccc1)C(=O)O)c1ccccc1 (stereo not given)	GSH bead fluor 259
CCc1ccc(OCc2nnc(SCCN3CCOCC3)n2C)cc1	GSH bead fluor 260
CCOc1ccc(/C(O)=C2/C(=O)C(=O)N(c3cc(C)on3)C2c2ccc(C(=O)OC)cc2)cc1 (stereo not given)	DSG3 Ab inh -31
COc1cc(-c2nc3n(c(=O)c2C#N)CCS3)cc(OC)c1OC	none (no result: GSH bead fluor, Avidin bead fluor)
CCOC(=O)c1c(NC(C)=O)sc2c(OC)c(Br)ccc12	none
Cc1nn(-c2ccccc2)c(C)c1/C=N/NC(=O)c1cc(-c2ccc(Br)s2)[nH]n1	DSG3 Ab inh 84
CC(=O)/C(CN1CCCCC1)=N\O	Avidin bead fluor 85
O=C(CCCN1C(=O)c2cccc3cccc(c23)C1=O)N1CCN(c2ccccc2)CC1	DSG3 Ab inh 46.6
COC(=O)c1cc(NC(=O)CN2C(=O)C(=O)N(C3CCCC3)C2=O)cc(C(=O)OC)c1	none (no result: GSH bead fluor, Avidin bead fluor)
CC(=O)Nc1ccc(S(=O)(=O)Nn2cnnc2)cc1	none
CC(C)NC(=O)c1ccc(C2SCC(=O)N2Cc2ccccc2)cc1 (stereo not given)	Avidin bead fluor 185
O=C1[C@H]2[C@@H](c3ccc(Cl)cc3)N3C(=O)N(c4cccc(Cl)c4)C(=O)[C@@]3(Cc3ccccc3)[C@H]2C(=O)N1C1CCCCC1	none (no result: GSH bead fluor, Avidin bead fluor)
NNc1ccc([N+](=O)[O-])c2[nH][nH]c(=O)c12	DSG3 Ab inh 83 (no result: GSH bead fluor, Avidin bead fluor, Arr AP2 block)
CCN(CCCNC(=O)C1CCC(=O)N1Cc1ccccc1Cl)c1cccc(C)c1 (stereo not given)	DSG3 Ab inh 78
CCOc1ccc(-c2nc3scc(-c4cccs4)c3c(=O)[nH]2)cc1	DSG3 Ab inh 71
CCn1nc(C)cc1C(=O)NC1CC(C)(C)Cc2c1cnn2-c1cccc(F)c1 (stereo not given)	none (no result: GSH bead fluor, Avidin bead fluor, DSG3 Ab inh)
Cc1cc(C)n(-c2ncnc3sc(C)c(C)c23)n1	Avidin bead fluor 53
COCCn1c(C)cc(/C=C2/SC(=O)N(C(C)C(=O)OC)C2=O)c1C (stereo not given)	Avidin bead fluor 129 (no result: GSH bead fluor)
Cc1ccnc(NS(=O)(=O)c2ccccc2)n1	none
CC(C)Cn1cnc2c(c(-c3ccccc3)c(-c3ccccc3)n2Cc2ccco2)c1=N	GSH bead fluor 251
Cc1ccc(-c2nc(-c3ccccc3)no2)cc1	none
COc1ccc(-c2nnn(CCc3nn[nH]n3)n2)cc1OC	none
C=CC[C@@H](CC(=O)N[C@H](CO)Cc1ccccc1)C(=O)N[C@@H](COC(=O)[C@@H](CC=C)Cc1ccc(F)cc1)Cc1ccccc1	none (no result: GSH bead fluor, Avidin bead fluor)
CCN=C1S/C(=C\c2cc(Br)c(O)c(OC)c2)C(=O)N1CC	none (no result: GSH bead fluor, Avidin bead fluor)
COc1ccc(CNC(=O)CSc2ncnc3nc[nH]c23)cc1	none
Cc1ccc(S(=O)(=O)N2CCCOC2CNC(=O)C(=O)NCCc2ccco2)cc1 (stereo not given)	DSG3 Ab inh 82.1 (no result: GSH bead fluor, Avidin bead fluor, Arr AP2 block)
O=S(=O)(Cc1ccccc1)Nc1ccccc1	none (no result: GSH bead fluor, Avidin bead fluor)
Cc1ccccc1OCCC(=O)OCC(=O)Nc1ccc2[nH]c(=O)[nH]c2c1	none (no result: GSH bead fluor, Avidin bead fluor)
Cc1ccc(NCc2n[nH]c(=S)n2Cc2ccccc2)cc1Cl	Avidin bead fluor 65
Cc1onc(-c2c(F)cccc2Cl)c1C(=O)Nc1c(C)n(C)n(-c2ccccc2)c1=O	none
O=C(CSC1=NS(=O)(=O)c2cc(Cl)ccc2N1)NCCc1ccccc1	none (no result: GSH bead fluor, Avidin bead fluor)
